Where a SMILES comes first, the peptide text is derived from it. [ ]: non-standard residue; d: D form. ξ: configuration not given here. Bip = N[C@@H](Cc1ccc(-c2ccccc2)cc1)C(=O)O; ξBip = NC(Cc1ccc(-c2ccccc2)cc1)C(=O)O; ξDip = NC(C(=O)O)C(c1ccccc1)c1ccccc1
Legend:
[1] = Hemolytic activity in human red blood cells incubated for 1 hr by spectrophotometric microtiter plate reader method; assay type: toxicity, cell-based, Erythrocyte
[2] = Stability in pooled and cryopreserved rat hepatocytes assessed as half life at 1 uM measured for 90 mins by LC-MS/MS analysis; assay type: ADME, cell-based, Hepatocyte
Procedure, shortened: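 Pooled cryopreserved rat or human hepatocytes, 0.5 million cells/mL, ~37 °C, peptide at 1 μM initial. Supernatants analysed by LC–MS/MS with peak height referenced to time zero. t1/2 = −0.693/slope of ln concentration vs time. Duplicate experiments. Testosterone, midazolam and 4-methylumbelliferone served as metabolic-competence controls.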

[3] = tested on: CEM-VLB; experiment: Cytotoxicity against human CCRF-CEM/VLB cells assessed as inhibition of cell proliferation incubated for 4 hrs by MTS assay; assay type: functional, cell-based
Procedure, shortened: (§1)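 Cells grown in RPMI-1640 with 2 mM L-glutamine and 10% FBS, plated, then held 24 h at 37 °C. Adherent lines washed once in FBS-free medium. Cells exposed 4 h at 37 °C, 5% CO2 in FBS-free medium to 10 concentrations (1/4 steps, 400 μM top). 1% Triton X-100 served as positive control. MTS/PMS added for 2 h, then OD 490 nm read. IC50 from semilog curves; three independent experiments, quadruplicate wells.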

[4] = Cytotoxicity against human MRC5 cells assessed as inhibition of cell proliferation incubated for 4 hrs by MTT assay; assay type: toxicity, cell-based
Procedure, shortened: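 MRC-5 human embryonic lung fibroblasts cultured in MEM with 2 mM L-glutamine and 10% FBS, without antibiotics, at 37 °C in humidified 5% CO2. Cultures were tested for mycoplasma. IC50 from three or more independent measurements, given as mean ± SD.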

[5] = tested on: DU-145; experiment: Cytotoxicity against human DU-145 cells assessed as inhibition of cell proliferation incubated for 4 hrs by MTS assay; assay type: functional, cell-based; conditions: DU-145, 4 h; procedure, shortened: as §1
[6] = Half life in human plasma measured by RP-HPLC analysis; assay type: ADME, cell-free
[7] = Stability in pooled and cryopreserved human hepatocytes assessed as intrinsic clearance measured per 10^6 cells at 1 uM measured for 90 mins by LC-MS/MS analysis; assay type: ADME, cell-based, Hepatocyte; conditions: read-out: CLH
Procedure, shortened: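 Pooled cryopreserved hepatocytes at 0.5 million cells/mL, incubated at about 37 °C with 1 μM initial peptide. Supernatant after centrifugation analysed by LC–MS/MS (MRM) using a D-Trp7,9,10-substance P internal standard. Peak height was referenced to time zero, and t1/2 = −0.693/slope of ln concentration vs time. Clint = 0.693/t1/2 × Vinc per million cells. Testosterone, midazolam and 4-methylumbelliferone were the positive controls. Duplicates; mean of two experiments.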

[8] = tested on: K562; experiment: Cytotoxicity against human K562 cells assessed as inhibition of cell proliferation incubated for 4 hrs by MTS assay; assay type: functional, cell-based; conditions: K562, 4 h; procedure, shortened: as §1
[9] = tested on: HL-60; experiment: Cytotoxicity against human HL-60 cells assessed as inhibition of cell proliferation incubated for 4 hrs by MTS assay; assay type: functional, cell-based; conditions: HL-60, 4 h; procedure, shortened: as §1
[10] = tested on: NAMALVA; experiment: Cytotoxicity against human NAMALVA cells assessed as inhibition of cell proliferation incubated for 4 hrs by MTS assay; assay type: functional, cell-based; procedure, shortened: as §1
[11] = molecular target: Cytochrome P450 2E1 (Homo sapiens, UniProt P05181); experiment: Inhibition of CYP2E1 in human liver microsomes using chlorzoxazone as substrate assessed as reduction in substrate hydroxylation incubated for 30 mins in presence of beta-NADPH measured by LC-MS/MS analysis; assay type: ADME, Microsome
Sequence of Cytochrome P450 2E1 (P05181 whole entry, canonical isoform): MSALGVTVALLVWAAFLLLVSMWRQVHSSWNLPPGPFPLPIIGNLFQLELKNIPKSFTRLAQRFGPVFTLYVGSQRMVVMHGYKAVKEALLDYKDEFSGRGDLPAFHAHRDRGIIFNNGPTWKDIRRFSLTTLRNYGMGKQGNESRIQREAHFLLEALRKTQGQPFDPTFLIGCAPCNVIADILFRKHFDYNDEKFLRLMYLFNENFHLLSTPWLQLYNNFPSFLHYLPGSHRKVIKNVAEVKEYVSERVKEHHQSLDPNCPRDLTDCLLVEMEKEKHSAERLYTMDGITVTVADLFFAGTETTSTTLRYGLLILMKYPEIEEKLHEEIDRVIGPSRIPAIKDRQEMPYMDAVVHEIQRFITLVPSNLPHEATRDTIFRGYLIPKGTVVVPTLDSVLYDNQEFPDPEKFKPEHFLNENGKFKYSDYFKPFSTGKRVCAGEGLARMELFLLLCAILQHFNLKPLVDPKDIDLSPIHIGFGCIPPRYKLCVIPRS
Procedure, shortened: (§2)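 Pooled human liver microsomes (50 donors) in 100 mM phosphate, pH 7.4, with 2 mM β-NADPH. Protein 0.1 mg/mL (2A6, 2C8, 2C9, 2E1, 3A4) or 0.3 mg/mL (1A2, 2B6, 2C19, 2D6). Test article 0–100 μM final, preincubated ~37 °C 5 or 30 min before isoform-selective substrate. Quenched in methanol with internal standard. Metabolite measured by LC–MS/MS against standard curve. Duplicates, with selective inhibitor positive controls.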

[12] = tested on: SU-DHL-1; experiment: Cytotoxicity against human SU-DHL-1 cells assessed as inhibition of cell proliferation incubated for 4 hrs by MTS assay; assay type: functional, cell-based; conditions: SU-DHL-1, 4 h; procedure, shortened: as §1
[13] = Protein binding in Beagle dog plasma assessed as bound fraction at 200 to 1000 ng/ml incubated for 20 hrs in presence of AEBSF by LC-MS/MS analysis; assay type: ADME, cell-free, Canis lupus familiaris; conditions: dose 200-1000 ng/ml, read-out: PPB
Procedure, shortened: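 Pooled plasma (human volunteers; Han Wistar rat; Beagle dog) containing AEBSF 1 mg/mL. Spiked to 200, 500 or 1000 ng/mL final, in duplicate. Ultracentrifuged 45 000 rpm, 37 °C, 20 h. Supernatant quantified by LC–MS/MS. % bound = [(C − CS)/C] × 100. Values are upper limits because of residual degradation.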

[14] = Cytotoxicity against human IGROV(CDDP) cells assessed as inhibition of cell proliferation incubated for 4 hrs by MTS assay; assay type: functional, cell-based; procedure, shortened: as §1
[15] = molecular target: Cytochrome P450 2C8 (Homo sapiens, UniProt P10632); experiment: Inhibition of CYP2C8 in human liver microsomes using paclitaxel as substrate assessed as reduction in substrate hydroxylation incubated for 5 mins in presence of beta-NADPH measured by LC-MS/MS analysis; assay type: ADME, Microsome; procedure, shortened: as §2
Sequence of Cytochrome P450 2C8 (P10632 whole entry): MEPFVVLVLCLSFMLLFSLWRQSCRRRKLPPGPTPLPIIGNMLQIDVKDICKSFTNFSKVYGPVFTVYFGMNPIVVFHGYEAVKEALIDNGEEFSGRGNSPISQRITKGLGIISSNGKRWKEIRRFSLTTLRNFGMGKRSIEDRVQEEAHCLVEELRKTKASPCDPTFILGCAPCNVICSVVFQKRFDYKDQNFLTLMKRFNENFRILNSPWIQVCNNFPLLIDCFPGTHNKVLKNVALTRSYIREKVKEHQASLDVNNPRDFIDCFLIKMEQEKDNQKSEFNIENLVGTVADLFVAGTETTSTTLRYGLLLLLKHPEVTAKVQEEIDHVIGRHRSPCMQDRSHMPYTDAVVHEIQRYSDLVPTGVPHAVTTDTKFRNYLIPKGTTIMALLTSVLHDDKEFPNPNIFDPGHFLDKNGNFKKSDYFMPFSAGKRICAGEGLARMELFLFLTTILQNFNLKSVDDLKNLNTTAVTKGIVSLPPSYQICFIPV

[16] = molecular target: Cytochrome P450 3A4 (Homo sapiens, UniProt P08684); experiment: Inhibition of CYP3A4 in human liver microsomes using midazolam as substrate assessed as reduction in substrate hydroxylation incubated for 30 mins in presence of beta-NADPH measured by LC-MS/MS analysis; assay type: ADME, Microsome; procedure, shortened: as §2
Sequence of Cytochrome P450 3A4 (P08684 whole entry): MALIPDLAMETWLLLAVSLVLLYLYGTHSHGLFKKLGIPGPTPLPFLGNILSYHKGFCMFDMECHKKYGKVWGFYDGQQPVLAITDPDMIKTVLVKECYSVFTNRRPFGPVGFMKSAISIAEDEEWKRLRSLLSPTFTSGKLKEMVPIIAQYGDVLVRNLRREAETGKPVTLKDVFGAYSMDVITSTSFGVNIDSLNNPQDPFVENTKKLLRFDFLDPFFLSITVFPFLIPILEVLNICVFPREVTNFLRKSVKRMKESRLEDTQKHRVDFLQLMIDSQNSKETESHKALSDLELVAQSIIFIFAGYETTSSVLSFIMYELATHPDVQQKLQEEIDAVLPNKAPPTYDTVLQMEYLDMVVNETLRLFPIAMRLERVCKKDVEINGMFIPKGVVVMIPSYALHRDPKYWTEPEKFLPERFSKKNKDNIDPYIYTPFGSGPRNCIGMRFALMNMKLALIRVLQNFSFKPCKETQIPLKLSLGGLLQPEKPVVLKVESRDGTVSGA

[17] = tested on: MCF7; experiment: Cytotoxicity against human MCF7 cells transfected with MDR1 assessed as inhibition of cell proliferation incubated for 4 hrs by MTS assay; assay type: functional, cell-based; conditions: MCF7, 4 h; procedure, shortened: as §1
[18] = tested on: MCF7; experiment: Cytotoxicity against human MCF7 cells assessed as inhibition of cell proliferation incubated for 4 hrs by MTS assay; assay type: functional, cell-based; conditions: MCF7, 4 h; procedure, shortened: as §1
[19] = tested on: MDA-MB-231; experiment: Cytotoxicity against human MDA-MB-231 cells assessed as inhibition of cell proliferation incubated for 4 hrs by MTS assay; assay type: functional, cell-based; conditions: MDA-MB-231, 4 h; procedure, shortened: as §1
[20] = tested on: A20; experiment: Cytotoxicity against mouse A20 lymphoma cells assessed as inhibition of cell proliferation incubated for 4 hrs by MTT assay; assay type: functional, cell-based; conditions: A20, 4 h
Procedure, shortened: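 Murine A20 cells cultured in RPMI-1640 with 2 mM L-glutamine, 1.5 g/L sodium bicarbonate, 4.5 g/L glucose, 10 mM HEPES, 1.0 mM sodium pyruvate, 0.05 mM 2-mercaptoethanol and 10% FBS, without antibiotics, at 37 °C, 5% CO2. IC50 from three or more independent measurements, given as mean ± SD.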

[21] = molecular target: Cytochrome P450 2C19 (Homo sapiens, UniProt P33261); experiment: Inhibition of CYP2C19 in human liver microsomes using (S)-mephenytoin as substrate assessed as reduction in substrate hydroxylation incubated for 30 mins in presence of beta-NADPH measured by LC-MS/MS analysis; assay type: ADME, Microsome; procedure, shortened: as §2
Sequence of Cytochrome P450 2C19 (P33261 whole entry): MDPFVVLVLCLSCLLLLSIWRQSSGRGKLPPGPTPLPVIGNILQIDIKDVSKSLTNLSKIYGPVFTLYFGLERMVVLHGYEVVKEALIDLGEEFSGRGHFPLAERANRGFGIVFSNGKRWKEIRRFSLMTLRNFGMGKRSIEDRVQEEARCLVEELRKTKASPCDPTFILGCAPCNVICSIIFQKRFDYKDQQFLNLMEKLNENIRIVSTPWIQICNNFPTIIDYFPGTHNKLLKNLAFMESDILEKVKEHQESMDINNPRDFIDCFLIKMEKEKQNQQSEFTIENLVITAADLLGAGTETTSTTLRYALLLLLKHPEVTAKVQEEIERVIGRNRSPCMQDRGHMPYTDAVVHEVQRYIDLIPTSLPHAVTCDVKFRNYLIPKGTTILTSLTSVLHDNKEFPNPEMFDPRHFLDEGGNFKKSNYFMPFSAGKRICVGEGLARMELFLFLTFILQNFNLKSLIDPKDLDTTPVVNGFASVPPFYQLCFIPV

[22] = molecular target: Cytochrome P450 2B6 (Homo sapiens, UniProt P20813); experiment: Inhibition of CYP2B6 in human liver microsomes using bupropion as substrate assessed as reduction in substrate hydroxylation incubated for 30 mins in presence of beta-NADPH measured by LC-MS/MS analysis; assay type: ADME, Microsome; procedure, shortened: as §2
Sequence of Cytochrome P450 2B6 (P20813 whole entry): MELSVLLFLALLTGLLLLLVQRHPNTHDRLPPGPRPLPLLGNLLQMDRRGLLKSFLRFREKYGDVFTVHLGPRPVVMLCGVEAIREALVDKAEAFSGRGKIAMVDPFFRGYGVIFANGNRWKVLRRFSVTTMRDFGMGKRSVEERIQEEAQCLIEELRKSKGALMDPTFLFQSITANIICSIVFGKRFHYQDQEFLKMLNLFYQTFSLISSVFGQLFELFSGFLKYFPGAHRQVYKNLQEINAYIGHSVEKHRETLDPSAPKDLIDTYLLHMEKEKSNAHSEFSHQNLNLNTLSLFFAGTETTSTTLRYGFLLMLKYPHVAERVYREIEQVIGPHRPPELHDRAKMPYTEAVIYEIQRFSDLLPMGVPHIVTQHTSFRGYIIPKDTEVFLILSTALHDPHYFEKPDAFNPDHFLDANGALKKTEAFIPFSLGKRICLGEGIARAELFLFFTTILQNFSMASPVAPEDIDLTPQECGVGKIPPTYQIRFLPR

[23] = tested on: HCT-116; experiment: Cytotoxicity against human HCT-116 cells assessed as inhibition of cell proliferation incubated for 4 hrs by MTS assay; assay type: functional, cell-based; conditions: HCT-116, 4 h; procedure, shortened: as §1

Row | Structure (SMILES) | IC50 [3] | IC50 at 4 h [4] | IC50 [5] | IC50 [8] | IC50 [9] | IC50 [10] | IC50 [12] | IC50 [14] | IC50 [17] | IC50 [18] | IC50 [19] | IC50 [20] | IC50 [23] | other results
1 | NCCCC[C@H](NC(=O)C(NC(=O)[C@H](Cc1c[nH]c2ccccc12)NC(=O)[C@H](CCCCN)NC(=O)[C@H](CCCCN)NC(=O)[C@H](Cc1c[nH]c2ccccc12)NC(=O)[C@H](Cc1c[nH]c2ccccc12)NC(=O)[C@H](CCCCN)NC(=O)[C@@H](N)CCCCN)C(c1ccccc1)c1ccccc1)C(N)=O (stereo not given in full) (H-KKWWKKW[ξDip]K-NH2) | 2.4 µM | 34.3 µM | 3.9 µM | 3 µM | 2.1 µM | 3.6 µM | 2.3 µM | 3.2 µM | 2.5 µM | 2.2 µM | 3.6 µM | 8.3 µM | 3.4 µM | EC50 at 1 h [1]: > 695 µM; half-life at 1 µM [2]: 1.18 h; half-life [6]: 2.67 h; hepatocyte CLint at 1 µM [7]: 22 µL/min/1e6 cells; IC50 [11]: 30 µM; fraction unbound at 20 h [13]: > 0.08; IC50 [15]: 10.2 µM; IC50 [16]: 63.7 µM; IC50 [21]: > 100 µM; IC50 [22]: 18.6 µM
2 | NCCCC[C@H](NC(=O)[C@H](Cc1c[nH]c2ccccc12)NC(=O)[C@H](Cc1c[nH]c2ccccc12)NC(=O)[C@H](CCCCN)NC(=O)[C@H](CCCCN)NC(=O)[C@H](Cc1c[nH]c2ccccc12)NC(=O)[C@H](Cc1ccc(-c2ccccc2)cc1)NC(=O)[C@H](CCCCN)NC(=O)[C@@H](N)CCCCN)C(N)=O (H-KK[Bip]WKKWWK-NH2) | 4 µM | 87 µM | 8.2 µM | 7.4 µM | 6.1 µM | 6.5 µM | 5.6 µM | 6.6 µM | 4.9 µM | 4.6 µM | 9.3 µM | 8.3 µM | 8.6 µM | 
3 | NCCCC[C@H](NC(=O)[C@H](Cc1c[nH]c2ccccc12)NC(=O)[C@H](Cc1c[nH]c2ccccc12)NC(=O)[C@H](CCCCN)NC(=O)[C@H](CCCCN)NC(=O)[C@H](Cc1c[nH]c2ccccc12)NC(=O)C(Cc1ccc(-c2ccccc2)cc1)NC(=O)[C@H](CCCCN)NC(=O)[C@@H](N)CCCCN)C(N)=O (stereo not given in full) (H-KK[ξBip]WKKWWK-NH2) | 5.7 µM | 151 µM | 8.8 µM | 7.2 µM | 6.1 µM | 8.5 µM | 4.6 µM | 6.6 µM | 8.4 µM | 6.8 µM | 10.8 µM | 13 µM | 7.6 µM | 
4 | N=C(N)NCCC[C@H](NC(=O)[C@H](Cc1c[nH]c2ccccc12)NC(=O)[C@H](Cc1c[nH]c2ccccc12)NC(=O)[C@H](CCCNC(=N)N)NC(=O)[C@H](CCCNC(=N)N)NC(=O)C(NC(=O)[C@H](Cc1c[nH]c2ccccc12)NC(=O)[C@H](CCCNC(=N)N)NC(=O)[C@@H](N)CCCNC(=N)N)C(c1ccccc1)c1ccccc1)C(N)=O (stereo not given in full) (H-RRW[ξDip]RRWWR-NH2) | 3.6 µM | 76 µM | 6.8 µM | 7 µM | 6.7 µM | 5.3 µM | 5 µM | 5.5 µM | 6.6 µM | 5.5 µM | 7.6 µM | 6.7 µM | 4.8 µM | 
5 | NCCCC[C@H](NC(=O)[C@H](Cc1c[nH]c2ccccc12)NC(=O)[C@H](CCCCN)NC(=O)[C@H](CCCCN)NC(=O)C(NC(=O)[C@H](Cc1c[nH]c2ccccc12)NC(=O)[C@H](CCCCN)NC(=O)[C@H](CCCCN)NC(=O)[C@@H](N)Cc1c[nH]c2ccccc12)C(c1ccccc1)c1ccccc1)C(N)=O (stereo not given in full) (H-WKKW[ξDip]KKWK-NH2) | 5.3 µM | 122 µM | 12.4 µM | 8.2 µM | 8 µM | 7.1 µM | 7.3 µM | 6.4 µM | 11 µM | 8.9 µM | 13 µM | 16 µM | 10.3 µM | 

Source: ChEMBL document CHEMBL5257020, “Discovery of a 9-mer Cationic Peptide (LTX-315) as a Potential First in Class Oncolytic Peptide” (J Med Chem, 2016)
